Assay results as given in ChEMBL document CHEMBL1649132, “Dry powder nitroimidazopyran antibiotic PA-824 aerosol for inhalation” (Antimicrob Agents Chemother, 2009).
In brackets after ≈: the same amount, converted by molar mass.

How the values were obtained:
[1] = Half life in guinea pig at 40 mg/kg, administered via intratracheal insufflation by HPLC method; type: ADME, organism-based, Cavia porcellus; parameters: dose 40 mg/kg, route endotracheal; settings: in vivo, inhaled or intranasal
How it was run: (§1)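 Healthy male guinea pigs (463.86 ± 65.11 g), jugular vein cannulated 24 h before dosing; n = 6 or 7 per group. Dosing was i.v. solution 20 mg/kg, oral gavage of mixed micelle suspension (10% hydroxypropyl-β-cyclodextrin, 10% lecithin) 40 mg/kg, or intratracheal insufflation of porous dry powder at nominal 20, 40, 60 mg/kg. For insufflation, the delivered dose was taken by weighing the device before and after. Blood was drawn 0–24 h (to 32 h at 60 mg/kg) and plasma assayed by validated HPLC-UV (standards 0.20–50 µg/ml).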

[2] = Mean residence time in guinea pig at 40 mg/kg, administered via intratracheal insufflation by HPLC method; type: ADME, organism-based, Cavia porcellus; parameters: dose 40 mg/kg, route endotracheal; settings: in vivo, inhaled or intranasal; how it was run: as §1
[3] = Cmax in guinea pig at 40 mg/kg, administered via intratracheal insufflation by HPLC method; type: ADME, organism-based, Cavia porcellus; parameters: dose 40 mg/kg, route endotracheal; settings: in vivo, inhaled or intranasal; how it was run: as §1
[4] = Tmax in guinea pig at 40 mg/kg, administered via intratracheal insufflation by HPLC method; type: ADME, organism-based, Cavia porcellus; parameters: dose 40 mg/kg, route endotracheal; settings: in vivo, inhaled or intranasal; how it was run: as §1
[5] = Bioavailability (0 to infinity) in guinea pig at 40 mg/kg, administered via intratracheal insufflation by HPLC method; type: ADME, organism-based, Cavia porcellus; settings: in vivo, inhaled or intranasal; how it was run: as §1
[6] = Bioavailability in guinea pig at 40 mg/kg, administered via intratracheal insufflation by HPLC method; type: ADME, organism-based, Cavia porcellus; settings: in vivo, inhaled or intranasal; how it was run: as §1
[7] = AUC (0 to infinity) in guinea pig at 60 mg/kg, administered via intratracheal insufflation by HPLC method; type: ADME, organism-based, Cavia porcellus; parameters: time infinity, dose 60 mg/kg, route endotracheal; settings: plasma, inhaled or intranasal; how it was run: as §1
[8] = Elimination rate constant in guinea pig at 60 mg/kg, administered via intratracheal insufflation by HPLC method; type: ADME, organism-based, Cavia porcellus; parameters: dose 60 mg/kg, route endotracheal; settings: in vivo, inhaled or intranasal; how it was run: as §1
[9] = Half life in guinea pig at 60 mg/kg, administered via intratracheal insufflation by HPLC method; type: ADME, organism-based, Cavia porcellus; parameters: dose 60 mg/kg, route endotracheal; settings: in vivo, inhaled or intranasal; how it was run: as §1
[10] = Mean residence time in guinea pig at 60 mg/kg, administered via intratracheal insufflation by HPLC method; type: ADME, organism-based, Cavia porcellus; parameters: dose 60 mg/kg, route endotracheal; settings: in vivo, inhaled or intranasal; how it was run: as §1
[11] = Cmax in guinea pig at 60 mg/kg, administered via intratracheal insufflation by HPLC method; type: ADME, organism-based, Cavia porcellus; parameters: dose 60 mg/kg, route endotracheal; settings: in vivo, inhaled or intranasal; how it was run: as §1
[12] = Tmax in guinea pig at 60 mg/kg, administered via intratracheal insufflation by HPLC method; type: ADME, organism-based, Cavia porcellus; parameters: dose 60 mg/kg, route endotracheal; settings: in vivo, inhaled or intranasal; how it was run: as §1
[13] = Bioavailability (0 to infinity) in guinea pig at 60 mg/kg, administered via intratracheal insufflation by HPLC method; type: ADME, organism-based, Cavia porcellus; settings: in vivo, inhaled or intranasal; how it was run: as §1
[14] = Bioavailability in guinea pig at 60 mg/kg, administered via intratracheal insufflation by HPLC method; type: ADME, organism-based, Cavia porcellus; settings: in vivo, inhaled or intranasal; how it was run: as §1
[15] = Chemical stability of the compound at 4 degC; type: physicochemical
[16] = Chemical stability of the compound at 25 degC; type: physicochemical
[17] = Half life in po dosed monkey; type: ADME, organism-based, Macaca mulatta; settings: rhesus monkey, in vivo
[18] = Half life in po dosed dog; type: ADME, organism-based, Canis lupus familiaris; settings: in vivo
[19] = Tmax in po dosed monkey; type: ADME, organism-based, Macaca mulatta; settings: rhesus monkey, in vivo
[20] = Tmax in po dosed rat; type: ADME, organism-based; settings: in vivo
[21] = system: Mycobacterium tuberculosis; test: Antimicrobial activity against Mycobacterium tuberculosis; type: functional
[22] = Ratio of Cmax in guinea pig at 40 mg/kg, po to MIC for Mycobacterium tuberculosis; type: functional
[23] = Ratio of Cmax in guinea pig at 40 mg/kg, administered via intratracheal insufflation to MIC for Mycobacterium tuberculosis; type: functional; settings: route endotracheal
[24] = Ratio of Cmax in mouse at 100 mg/kg, po to MIC for Mycobacterium tuberculosis; type: functional
[25] = Metabolic stability of the compound assessed as compound remaining in lung of guinea pig administered via intratracheal insufflation; type: ADME, tissue-based, Cavia porcellus; settings: in vivo, inhaled_or_intranasal
How it was run: (§2)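 After the last blood sample (32 h), the guinea pigs were euthanized by exsanguination. BAL fluid was collected with 5 ml sterile saline and centrifuged. The supernatant was assayed for drug by the plasma HPLC method, adapted for BAL fluid. Routes were i.v. 20 mg/kg, oral 40 mg/kg, or insufflated powder 20, 40, 60 mg/kg; n = 6 or 7.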

[26] = Metabolic stability of the compound assessed as compound remaining in lung of guinea pig at 20 mg/kg, iv after 32 hrs; type: ADME, organism-based, Cavia porcellus; parameters: dose 20 mg/kg, route intravenous; settings: in vivo; how it was run: as §2
[27] = Metabolic stability of the compound assessed as compound remaining in lung of guinea pig at 40 mg/kg, po after 32 hrs; type: ADME, organism-based, Cavia porcellus; parameters: dose 40 mg/kg, route oral; settings: in vivo; how it was run: as §2

O=[N+]([O-])c1cn2c(n1)OC[C@@H](OCc1ccc(OC(F)(F)F)cc1)C2 [PRETOMANID] showed a half-life [1] of 4.38 h, an MRT [2] of 7.52 h and a Cmax [3] of 3420 ng/mL. For the same compound, the Tmax [4] was 3.25 h, the bioavailability [5] was 0.63% and the bioavailability [6] was 1.12%. The AUC(0-inf) [7] was 51000 ng·h/mL, the k el [8] was 3.61e-05 s⁻¹ and the half-life [9] was 5.91 h. The MRT [10] was 8.26 h, the Cmax [11] was 4580 ng/mL and the Tmax [12] was 3.6 h. The bioavailability [13] was 0.62%, the bioavailability [14] was 0.74% and the Stability [15] was “Stable”. The Stability [16] was “Stable”, the half-life [17] was 2 h and the half-life [18] was 1 h. For the same compound, the Tmax [19] was 3.33 h, the Tmax [20] was 6 h and the MIC [21] was 0.015 µg/mL (≈ 0.0418 µM). For the same compound, the Ratio [22] was 14, the Ratio [23] was 17 and the Ratio [24] was 80. The Activity [25] was “Dose-dependent effect”, the Stability [26] was “Unstable” and the Stability [27] was “Unstable”.
